In ChEMBL document CHEMBL1153988 (J Med Chem, 2009):
The source made the active and inactive calls. No cut-off for these calls is given here.

Key:
[1] = tested on: Mus musculus; assay: Anticonvulsant activity in CF1 albino mouse assessed as protection against scMet-induced seizures at 300 mg/kg, ip after 0.5 hrs; type: functional, organism-based; design: dose 300 mg/kg
Method in brief: (§1)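 Adult male CF no. 1 albino mice (18-25 g) dosed intraperitoneally with compound suspended in 0.5% methylcellulose (0.01 mL/g). Convulsant challenge given subcutaneously as a 0.85% pentylenetetrazol solution in 0.9% saline. Read-out is animals protected over animals tested, with neurotoxicity scored in parallel.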

[2] = tested on: Mus musculus; assay: Anticonvulsant activity in CF1 albino mouse assessed as protection against maximal electroshock-induced seizures at 300 mg/kg, ip after 4 hrs; type: functional, organism-based; design: dose 300 mg/kg
Method in brief: (§2)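 Adult male CF no. 1 albino mice (18-25 g). Test compound suspended in 0.5% methylcellulose and given intraperitoneally at 0.01 mL/g body weight. Maximal electroshock challenge at the stated time. Read-out is the number of animals protected over the number tested; neurotoxicity is scored in parallel.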

[3] = tested on: Mus musculus; assay: Anticonvulsant activity in CF1 albino mouse assessed as protection against scMet-induced seizures at 30 mg/kg, ip after 4 hrs; type: functional, organism-based; design: dose 30 mg/kg; method in brief: as §1
[4] = tested on: Mus musculus; assay: Anticonvulsant activity in CF1 albino mouse assessed as protection against scMet-induced seizures at 100 mg/kg, ip after 0.5 hrs; type: functional, organism-based; design: dose 100 mg/kg; method in brief: as §1
[5] = tested on: Rattus norvegicus; assay: Anticonvulsant activity in albino Sprague-Dawley rat assessed as protection against maximal electroshock-induced seizures at 30 mg/kg, po after 1 hr; type: functional, organism-based; design: dose 30 mg/kg
Method in brief: (§3)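 Adult male Sprague-Dawley albino rats (100-150 g) dosed orally with compound suspended in 0.5% methylcellulose (0.04 mL per 10 g). Maximal electroshock challenge at the stated time. Protection is scored in 25% steps as the fraction of animals protected, with neurotoxicity recorded in parallel.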

[6] = tested on: Rattus norvegicus; assay: Anticonvulsant activity in albino Sprague-Dawley rat assessed as protection against scMet-induced seizures at 30 mg/kg, po after 30 mins; type: functional
Method in brief: (§4)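 Male Sprague-Dawley albino rats (100-150 g) were given the compound orally as a suspension in 0.5% methylcellulose. Seizures were induced by subcutaneous pentylenetetrazol, dissolved in 0.9% saline as a 2.82% solution. The read-out was animals protected over animals tested.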

[7] = tested on: Rattus norvegicus; assay: Anticonvulsant activity in albino Sprague-Dawley rat assessed as protection against maximal electroshock-induced seizures at 30 mg/kg, po after 4 hrs; type: functional, organism-based; design: dose 30 mg/kg; method in brief: as §3
[8] = tested on: Mus musculus; assay: Anticonvulsant activity in CF1 albino mouse assessed as protection against scMet-induced seizures at 300 mg/kg, ip after 4 hrs; type: functional, organism-based; design: dose 300 mg/kg; method in brief: as §1
[9] = tested on: Rattus norvegicus; assay: Anticonvulsant activity in albino Sprague-Dawley rat assessed as protection against scMet-induced seizures at 30 mg/kg, po after 2 hrs; type: functional; method in brief: as §4
[10] = tested on: Rattus norvegicus; assay: Anticonvulsant activity in albino Sprague-Dawley rat assessed as protection against scMet-induced seizures at 30 mg/kg, po after 4 hrs; type: functional, organism-based; design: dose 30 mg/kg; method in brief: as §4
[11] = tested on: Mus musculus; assay: Neurotoxicity in CF1 albino mouse at 300 mg/kg, ip after 4 hrs; type: toxicity, organism-based; design: dose 300 mg/kg, route intraperitoneal; settings: in vivo
Method in brief: (§5)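 Male CF no. 1 albino mice (18-25 g) received a single ip dose as a suspension in 0.5% methylcellulose. The read-out was the number of animals showing neurotoxicity (minimal motor impairment) over the number tested.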

[12] = tested on: Mus musculus; assay: Neurotoxicity in CF1 albino mouse at 300 mg/kg, ip after 0.5 hrs; type: toxicity, organism-based; design: dose 300 mg/kg, route intraperitoneal; settings: in vivo; method in brief: as §5
[13] = tested on: Rattus norvegicus; assay: Anticonvulsant activity in albino Sprague-Dawley rat assessed as protection against maximal electroshock-induced seizures at 30 mg/kg, po after 30 mins; type: functional, organism-based; design: dose 30 mg/kg; method in brief: as §3
[14] = tested on: Mus musculus; assay: Neurotoxicity in CF1 albino mouse at 30 mg/kg, ip after 4 hrs; type: toxicity, organism-based; design: dose 30 mg/kg, route intraperitoneal; settings: in vivo; method in brief: as §5
[15] = tested on: Mus musculus; assay: Anticonvulsant activity in CF1 albino mouse assessed as protection against maximal electroshock-induced seizures at 30 mg/kg, ip after 4 hrs; type: functional, organism-based; design: dose 30 mg/kg; method in brief: as §2
[16] = tested on: Mus musculus; assay: Neurotoxicity in CF1 albino mouse at 100 mg/kg, ip after 4 hrs; type: toxicity, organism-based; design: dose 100 mg/kg, route intraperitoneal; settings: in vivo; method in brief: as §5
[17] = tested on: Mus musculus; assay: Neurotoxicity in CF1 albino mouse at 30 mg/kg, ip after 0.5 hrs; type: toxicity, organism-based; design: dose 30 mg/kg, route intraperitoneal; settings: in vivo; method in brief: as §5
[18] = tested on: Mus musculus; assay: Anticonvulsant activity in CF1 albino mouse assessed as protection against maximal electroshock-induced seizures at 100 mg/kg, ip after 0.5 hrs; type: functional, organism-based; design: dose 100 mg/kg; method in brief: as §2
[19] = tested on: Mus musculus; assay: Anticonvulsant activity in CF1 albino mouse assessed as protection against maximal electroshock-induced seizures at 300 mg/kg, ip after 0.5 hrs; type: functional, organism-based; design: dose 300 mg/kg; method in brief: as §2
[20] = tested on: Mus musculus; assay: Anticonvulsant activity in CF1 albino mouse assessed as protection against maximal electroshock-induced seizures at 100 mg/kg, ip after 4 hrs; type: functional, organism-based; design: dose 100 mg/kg; method in brief: as §2
[21] = tested on: Rattus norvegicus; assay: Anticonvulsant activity in albino Sprague-Dawley rat assessed as protection against scMet-induced seizures at 30 mg/kg, po after 1 hr; type: functional
Method in brief: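 Oral dosing of male Sprague-Dawley rats (100-150 g) with compound in 0.5% methylcellulose. Convulsant challenge given subcutaneously as a 2.82% pentylenetetrazol solution in 0.9% saline. Groups of about 8 rats per dose. For quantitation, doses spanning 0% to 100% protection were fitted by probit analysis to give ED50 with 95% confidence interval.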

[22] = tested on: Mus musculus; assay: Anticonvulsant activity in CF1 albino mouse assessed as protection against maximal electroshock-induced seizures at 30 mg/kg, ip after 0.5 hrs; type: functional, organism-based; design: dose 30 mg/kg; method in brief: as §2
[23] = tested on: Mus musculus; assay: Neurotoxicity in CF1 albino mouse at 100 mg/kg, ip after 0.5 hrs; type: toxicity, organism-based; design: dose 100 mg/kg, route intraperitoneal; settings: in vivo; method in brief: as §5
[24] = tested on: Rattus norvegicus; assay: Anticonvulsant activity in albino Sprague-Dawley rat assessed as protection against maximal electroshock-induced seizures at 30 mg/kg, po after 15 mins; type: functional, organism-based; design: dose 30 mg/kg; method in brief: as §3
[25] = tested on: Mus musculus; assay: Anticonvulsant activity in CF1 albino mouse assessed as protection against scMet-induced seizures at 30 mg/kg, ip after 0.5 hrs; type: functional, organism-based; design: dose 30 mg/kg; method in brief: as §1
[26] = tested on: Rattus norvegicus; assay: Anticonvulsant activity in albino Sprague-Dawley rat assessed as protection against maximal electroshock-induced seizures at 30 mg/kg, po after 2 hrs; type: functional, organism-based; design: dose 30 mg/kg; method in brief: as §3
[27] = tested on: Rattus norvegicus; assay: Anticonvulsant activity in albino Sprague-Dawley rat assessed as protection against scMet-induced seizures at 30 mg/kg, po after 15 mins; type: functional; method in brief: as §4
[28] = tested on: Rattus norvegicus; assay: Anticonvulsant activity in albino Sprague-Dawley rat assessed as protection against maximal electroshock-induced seizures at 75 mg/kg, po after 1 hr; type: functional, organism-based; design: dose 75 mg/kg; method in brief: as §3
[29] = tested on: Rattus norvegicus; assay: Anticonvulsant activity in albino Sprague-Dawley rat assessed as protection against maximal electroshock-induced seizures at 75 mg/kg, po after 2 hrs; type: functional, organism-based; design: dose 75 mg/kg; method in brief: as §3
[30] = tested on: Rattus norvegicus; assay: Neurotoxicity in albino Sprague-Dawley rat assessed as animal exhibiting toxicity at 75 mg/kg, po; type: organism-based; design: dose 75 mg/kg, route oral; settings: in vivo
Method in brief: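 Neurotoxicity was scored in male Sprague-Dawley albino rats (100-150 g) dosed orally with a suspension in 0.5% methylcellulose. The read-out was the fraction of animals showing neurotoxicity (minimal motor impairment).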

[31] = tested on: Rattus norvegicus; assay: Anticonvulsant activity in albino Sprague-Dawley rat assessed as protection against scMet-induced seizures at 75 mg/kg, po after 15 mins; type: functional, organism-based; design: dose 75 mg/kg; method in brief: as §4
[32] = tested on: Rattus norvegicus; assay: Anticonvulsant activity in albino Sprague-Dawley rat assessed as protection against maximal electroshock-induced seizures at 75 mg/kg, po after 30 mins; type: functional; method in brief: as §3
[33] = tested on: Rattus norvegicus; assay: Anticonvulsant activity in albino Sprague-Dawley rat assessed as protection against scMet-induced seizures at 75 mg/kg, po after 2 hrs; type: functional; method in brief: as §4
[34] = tested on: Mus musculus; assay: Anticonvulsant activity in CF1 albino mouse assessed as protection against scMet-induced seizures at 100 mg/kg, ip after 4 hrs; type: functional, organism-based; design: dose 100 mg/kg; method in brief: as §1
[35] = tested on: Rattus norvegicus; assay: Anticonvulsant activity in albino Sprague-Dawley rat assessed as protection against scMet-induced seizures at 75 mg/kg, po after 1 hr; type: functional, organism-based; design: dose 75 mg/kg; method in brief: as §4
[36] = tested on: Rattus norvegicus; assay: Anticonvulsant activity in albino Sprague-Dawley rat assessed as protection against maximal electroshock-induced seizures at 75 mg/kg, po after 4 hrs; type: functional; method in brief: as §3
[37] = tested on: Rattus norvegicus; assay: Anticonvulsant activity in albino Sprague-Dawley rat assessed as protection against maximal electroshock-induced seizures at 75 mg/kg, po after 15 mins; type: functional; method in brief: as §3
[38] = tested on: Rattus norvegicus; assay: Anticonvulsant activity in albino Sprague-Dawley rat assessed as protection against scMet-induced seizures at 75 mg/kg, po after 30 mins; type: functional, organism-based; design: dose 75 mg/kg; method in brief: as §4
[39] = tested on: Rattus norvegicus; assay: Anticonvulsant activity in albino Sprague-Dawley rat assessed as protection against scMet-induced seizures at 75 mg/kg, po after 4 hrs; type: functional, organism-based; design: dose 75 mg/kg; method in brief: as §4

Structure (SMILES)	Activity [1]	Activity [2]	Activity [3]	Activity [4]	Activity [8]	Activity [11]	Activity [14]	Activity [15]	Activity [17]	Activity [18]	Activity [19]	Activity [20]	Activity [22]	Activity [25]	other results
CC1(C)C(C)(C)C1(F)C(=O)NC(N)=O	Non-toxic	Non-toxic	Non-toxic	Non-toxic	Non-toxic	Non-toxic	Non-toxic	Non-toxic	Non-toxic	Non-toxic	Non-toxic	Non-toxic	Non-toxic	Non-toxic	Activity [5]: inactive; Activity [6]: 25%; Activity [7]: inactive; Activity [9]: 50%; Activity [10]: inactive; Activity [12]: Non-toxic; Activity [13]: inactive; Activity [16]: Non-toxic; Activity [21]: 25%; Activity [23]: Non-toxic; Activity [24]: inactive; Activity [26]: inactive; Activity [27]: 25%
CC1(C)C(C)(C)C1(Cl)C(=O)O	Non-toxic	Non-toxic	Non-toxic	Non-toxic	Non-toxic	Non-toxic	Non-toxic	Non-toxic	Non-toxic	Non-toxic	Non-toxic	Non-toxic	Non-toxic	Non-toxic	Activity [28]: inactive; Activity [29]: inactive; Activity [30]: Not Active; Activity [31]: inactive; Activity [32]: 25%; Activity [33]: 25%; Activity [34]: Non-toxic; Activity [35]: inactive; Activity [36]: 25%; Activity [37]: 25%; Activity [38]: inactive; Activity [39]: inactive
